Bioassay records from PubChem.
Shown are actives, neighbours in structure and some others; about 1.5% of the full set was active somewhere.
CXCR6 inh: blocks human CXCR6 beta-arrestin recruitment | inhibition, % at 20 µM | O00574 | CHO-K1 PathHunter CXCR6 beta-arrestin, luminescence | 360,000 tested, 0.36% active | AID 602244; in the data active means inhibition above about 34%, passing the limit was not always enough;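 further: antagonist mode with CXCL16 agonist at 10 nM final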
Target sequence (O00574 whole entry, looked up): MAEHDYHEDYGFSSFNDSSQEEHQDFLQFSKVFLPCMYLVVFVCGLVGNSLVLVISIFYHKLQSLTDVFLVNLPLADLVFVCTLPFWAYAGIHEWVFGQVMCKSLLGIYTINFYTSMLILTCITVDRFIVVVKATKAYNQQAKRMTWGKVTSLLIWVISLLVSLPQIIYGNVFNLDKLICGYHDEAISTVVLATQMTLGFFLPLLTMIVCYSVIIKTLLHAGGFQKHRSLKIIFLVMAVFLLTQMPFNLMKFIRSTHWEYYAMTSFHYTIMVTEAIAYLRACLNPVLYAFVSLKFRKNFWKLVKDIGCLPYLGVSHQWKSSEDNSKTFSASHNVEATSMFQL
APJ antagonist: APJ receptor antagonism. P35414. CHO-K1 APJ beta-arrestin complementation, luminescence. inhibition, % at 20 µM. 330,000 tested, 0.32% active. AID 2521;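 active means inhibition above about 40% at 20 µM, limit read from the data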;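 further: cells challenged with 10 nM apelin-13 agonist together with compound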
EBI2 antag: blocks human EBI2 receptor beta-arrestin signaling. P32249. EBI2 beta-arrestin recruitment, luminescence, 7a,25-OHC stimulated. inhibition, % at 5 µM. 360,000 tested, 0.81% active. AID 651636; in the data active means inhibition above about 38%;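 further: enzyme fragment complementation signal reports receptor beta-arrestin coupling in cells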
Target sequence (P32249 whole entry, looked up, the tested form may be a part): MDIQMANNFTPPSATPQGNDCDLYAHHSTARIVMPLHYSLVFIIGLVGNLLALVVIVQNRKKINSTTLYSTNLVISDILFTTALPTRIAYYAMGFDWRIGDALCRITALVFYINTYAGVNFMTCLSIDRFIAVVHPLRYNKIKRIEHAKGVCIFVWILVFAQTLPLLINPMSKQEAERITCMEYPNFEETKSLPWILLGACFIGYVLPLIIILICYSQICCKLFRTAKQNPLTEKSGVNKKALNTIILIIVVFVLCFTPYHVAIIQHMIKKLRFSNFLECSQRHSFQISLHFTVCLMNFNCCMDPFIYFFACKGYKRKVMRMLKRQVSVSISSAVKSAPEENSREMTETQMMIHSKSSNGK
CCR6 antagonist: blocks CCL20-driven beta-arrestin recruitment at human CCR6; CHO-K1 CCR6 PathHunter beta-arrestin, luminescence, CCL20-stimulated; inhibition, % at 20 µM; 340,000 tested, 0.49% active;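 active means compounds whose inhibition of the agonist-driven luminescence signal at 20 µM reaches about 50%, limit read from the data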;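 further: cells stimulated with CCL20 at 14 nM final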
APJ ag: APJ receptor agonism. activation, % at 20 µM. CHO-K1 APJ PathHunter beta-arrestin, luminescence; 0% DMSO wells, 100% apelin. P35414. 330,000 tested, 0.11% active;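 active means activation more than six SD over the plate average, tested at 20 µM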
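Assay system: engineered CHO-K1 APJ arrestin reporter cells; Amount: 1000 CHO-K1 reporter cells seeded per well; Dosing: one dose, 20 µM compound, 1% DMSO; Times: compound stimulation 90 min at 25 °C, detection 60 min; Measured by: luminescent beta-gal fragment complementation, chemiluminescent substrate; Read-out: APJ–arrestin association signal; Controls: DMSO vs Apelin-13 10 nM.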
EBI2 conf: EBI2 (human) antagonism, single concentration confirmation | inhibition, % at 5 µM | AID 651997 | EBI2 beta-arrestin luminescence, 7a,25-OHC antagonism | shares compounds with EBI2 antag | 2,400 tested, 29% active;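 active means inhibition of at least 50%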
EBI2 ag: activates EBI2, counter-screen for EBI2 antagonists. shares compounds with EBI2 antag. activation, % at 5 µM. 2,400 tested, under 10 active. EBI2-expressing cells, agonist mode, luminescence, 60 min; 0% vehicle, 100% 7α,25-dihydroxycholesterol control;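 active means activation of at least 50%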
bGal counter: inhibits E. coli beta-galactosidase, counter-screen for EBI2 antagonists | 2,400 tested, 1% active | purified beta-galactosidase, luminescent Galacton Star, 15 min | inhibition, % at 5 µM | AID 652176 | shares compounds with EBI2 antag;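 active means replicate-average signal at least 3 plate SD below neutral wells, shown as high inhibition, flagging enzyme-inhibiting false positives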;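 further: higher means stronger loss of beta-gal luminescence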
Hits are given with their value; i = inactive; nt = no result shown.

SMILES | CXCR6 inh | APJ antagonist | EBI2 antag | CCR6 antagonist | APJ ag | EBI2 conf | EBI2 ag | bGal counter
O=C(NCCc1ccccc1)C1CCN(S(=O)(=O)N2CCCCCC2)CC1 | i | i | i | i | i | nt | nt | nt
COc1ccc2c(c1O)C(=O)c1ccccc1C2=O | nt | i | nt | nt | i | nt | nt | nt
COc1cc2ccccc2cc1C(=O)NC1CCC(C)CC1 (stereo unspecified) | i | i | 65 | i | i | i | i | i
CCOC(=O)Cc1csc(NC(=O)/C=C/c2ccc(OC)cc2)n1 | i | i | 46.1 | i | i | i | i | i
COc1ccccc1C(=O)Nc1ccc2c(c1)nc(CCNC(=O)c1ccco1)n2C | i | i | i | i | i | nt | nt | nt
COc1ccc(/C=C2/SC(=S)N(NS(=O)(=O)c3ccccc3)C2=O)cc1 | i | i | i | i | i | nt | nt | nt
COc1ccccc1-c1cnc2c(Nc3cccc(OC(F)(F)C(F)F)c3)nccn12 | i | nt | 68 | nt | nt | i | i | i
O=C(NC(=S)Nc1ccccc1Br)c1ccc2c(c1)OCO2 | i | i | i | i | i | nt | nt | nt
Nc1ccc(N(CCO)CCO)cc1 | i | i | i | i | i | nt | nt | nt
O=S(=O)(c1ccccc1)N1CCN(S(=O)(=O)c2ccc(F)cc2)CC1 | i | i | i | i | i | nt | nt | nt
COc1ccc(CCCc2nnc(SCC(=O)N/N=C\c3ccc(O)c(OC)c3)o2)cc1C | i | i | i | i | i | nt | nt | nt
O=C(CSc1nnc(C23CC4CC(CC(C4)C2)C3)o1)Nc1ccc(N2CCOCC2)c(Cl)c1 | i | i | 58.1 | i | i | i | i | i
CC(C)c1ccc(C(=O)NCc2ccc(Cl)cc2)cc1 | i | i | 61.1 | i | i | i | i | i
Cc1ccc(S(=O)(=O)N2CCN(C(=O)c3cc(=O)c4ccccc4o3)CC2)cc1 | i | i | 46 | i | i | i | i | i
CCOC(=O)CCCN(c1[nH]c(C)c(C)c1C#N)S(=O)(=O)c1ccc(C)cc1 | i | nt | i | nt | nt | nt | nt | nt
Cc1ccc(NC(=O)CSc2nc3ccccc3c(=O)n2CCCC(=O)NCCCN2CCOCC2)cc1 | i | i | i | i | i | nt | nt | nt
COc1ccc(-c2cc(=O)oc3cc4occ(C)c4cc23)cc1 | i | i | 49 | i | i | i | i | i
O=C(/C=C/c1ccccc1)N1CCN(c2cccc(Cl)n2)CC1 | i | i | 91 | i | i | 82 | i | i
O=C(COc1ccc2cc(Br)ccc2c1)N1CCOCC1 | i | i | 62 | i | i | i | i | i
CCOC(=O)Cc1csc(NC(=O)/C=C\c2ccccc2)n1 | i | i | i | i | i | nt | nt | nt
COc1ccc(N(CC(=O)NCCSc2ccccc2)S(=O)(=O)c2ccccc2)cc1OC | i | i | 48 | i | i | i | i | i
CC(CC(=O)N1CCN(S(=O)(=O)c2ccc([N+](=O)[O-])cc2)CC1)c1ccccc1 (stereo unspecified) | i | i | i | i | i | nt | nt | nt
Cc1cc(S(=O)(=O)N(Cc2ccc(C(C)(C)C)cc2)Cc2cccs2)ccc1-n1cnnn1 | i | i | 48 | i | i | i | i | i
COc1cc(/C=C2\SC(=S)N(N3CCOCC3)C2=O)cc(OC)c1OC | i | i | i | i | i | nt | nt | nt
Nc1c(Cl)ncnc1N/N=C/c1ccc2ccccc2n1 | 53 | nt | 62 | 84 | nt | 84 | i | i
SMILES | CXCR6 inh | APJ antagonist | EBI2 antag | CCR6 antagonist | APJ ag | EBI2 conf | EBI2 ag | bGal counter
CCOc1ccc(S(=O)(=O)N(C)c2ccc(OCC(=O)NCCc3ccc(OC)cc3)cc2)cc1 | i | i | 55 | i | i | i | i | i
Cc1noc(/C=C/c2ccco2)c1S(=O)(=O)N1CCC(C(=O)NCc2ccco2)CC1 | i | i | i | i | i | nt | nt | nt
Cc1ccc(S(=O)(=O)Nc2cc(C)c(O)c(Sc3n[nH]c(C)n3)c2)cc1 | i | i | i | i | i | nt | nt | nt
Cc1ccc(C2CC(c3ccccc3)=NN2C(=O)CSc2nnc(-c3ccc(Cl)cc3)o2)o1 (stereo unspecified) | i | i | 42 | i | i | i | i | i
COc1ccc(N2CCN(C(=O)c3cc(=O)c4cc(C)cc(C)c4o3)CC2)cc1 | i | i | 80 | i | i | 84 | i | i
CC(C)(C)OC(=O)N[C@@H](Cc1ccccc1)c1nnc(S(=O)(=O)Cc2ccccc2)o1 | nt | i | nt | nt | i | nt | nt | nt
O=C(c1ccc(Br)cc1)N1CCN(S(=O)(=O)c2ccccc2)CC1 | i | i | 47 | i | i | i | i | i
COC(=O)c1ccc(C2C(Oc3ccc(OC)cc3)C(=O)N2CCc2ccc(F)cc2)cc1 (stereo unspecified) | i | i | 42 | i | i | i | i | i
COc1ccccc1N1C(=O)CC(Sc2nccc(C)n2)C1=O (stereo unspecified) | i | i | i | i | i | nt | nt | nt
O=C(/C=C/c1ccc(OCCCF)cc1)N1CCN(Cc2ccccc2)CC1 | i | i | 88 | i | i | 50 | i | i
O=C1CCN(Cc2ccccc2)C=C1c1ccc(Cl)cc1 | i | i | 66 | i | i | 58 | i | i
Cn1c(=O)n(C)c2cc(NC(=O)CSc3ccccc3)ccc21 | i | i | i | i | i | nt | nt | nt
CCCCN1C(=O)C(CC(=O)NC2CCCC2)CC(C(=O)N2CCOCC2)=C1C (stereo unspecified) | i | nt | i | nt | nt | nt | nt | nt
CN(C)c1ccnc2sc3c(NCC(O)CO)ncnc3c12 (stereo unspecified) | i | i | i | i | i | nt | nt | nt
Cc1ccc2c(c1)N(C(=O)CCC(=O)N1CCC(C(N)=O)CC1)CCO2 | i | i | i | i | i | nt | nt | nt
C(=C\c1ccccc1)/CN1CCN(C(c2ccccc2)c2nnnn2-c2ccc3c(c2)OCCO3)CC1 (stereo unspecified) | i | nt | 51.1 | nt | nt | i | i | i
Cc1ccsc1/C=N/NC(=O)CNC(=O)c1ccc(S(=O)(=O)N(C)C)cc1 | i | i | i | i | i | nt | nt | nt
COc1cc(C#N)c(NC(=S)N2CCN(C(=O)c3ccco3)CC2)cc1OC | i | nt | i | nt | nt | nt | nt | nt
CCc1nc2ccc(C(=O)NCCOc3ccc(OC)cc3)cn2c1N(C)CCCc1ccccc1 | i | nt | 58 | nt | nt | i | i | i
O=C(c1ccc(NC(=S)NCc2ccc(Cl)cc2)cc1)N1CCCCC1 | i | i | i | i | i | nt | nt | nt
CCN(C(=O)C(C)OC(=O)C1C(C(=O)OC)=C(C)NC(C)=C1C(=O)OC)c1ccccc1 (stereo unspecified) | i | i | i | i | i | nt | nt | nt
O=C(Nc1cc([N+](=O)[O-])ccc1N1CCOCC1)c1ccco1 | i | i | i | i | i | nt | nt | nt
COc1cc(C#Cc2c(-c3cncn3C)n(C)c3ccc(-c4cc(OC)c(OC)c(OC)c4)cc23)cc(OC)c1 | i | i | 50 | i | i | i | i | i
COc1ccc(NC(=S)N(Cc2ccc(N(C)C)cc2)Cc2ccco2)cc1 | i | i | i | i | i | nt | nt | nt
Cc1nc(N2CCN(Cc3ccc4c(c3)OCO4)CC2)c2cc(-c3ccccc3)sc2n1 | i | i | 38 | i | i | i | i | i
